Reference: ChEMBL document CHEMBL1781942, “Microwave-assisted synthesis, crystal structure of pyrazolo[1,5-a]pyrazin-4(5H)-ones and their selective effects on lung cancer cells” (Eur J Med Chem, 2011)
The source made the active and inactive calls. The calls are words filed in the database; no cut-off is given here.

Columns and labels:
A549 [1] = assay: Growth inhibition of human A549 cells assessed as cell viability at 8 to 64 uM after 48 hrs by SRB assay; type: functional, cell-based
In short: (§1)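 A549 cells (p53 wild-type) in RPMI 1640 with 10% bovine calf serum, seeded at 6250/cm2 in 96-well plates. Exposed 48 h to 8, 16, 32 or 64 µM. SRB read-out gave survival percentage against 0.1% DMSO-treated cells. Means ± SE from three independent experiments.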

A549 [2] = assay: Induction of apoptosis in human A549 cells expressing p53 assessed as chromatin condensation at 16 to 64 uM after 48 hrs by Hoechst 33258 staining-based fluorescence microscopy; type: functional, cell-based
In short: (§2)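 Live A549 cells treated 48 h at 16, 32 or 64 µM, or with 0.1% DMSO. Stained in medium with 10 µg/mL Hoechst 33258 for 10 min at 37 °C, washed with PBS. Fluorescence microscopy (200×) scored intense local nuclear staining as apoptotic. At least 500 cells counted; triplicate.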

NCI-H322 [3] = assay: Induction of apoptosis in human NCI-H322 cells expressing P53 mutant assessed as chromatin condensation at 32 to 64 uM after 48 hrs by Hoechst 33258 staining-based fluorescence microscopy; type: functional, cell-based
In short: (§3)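 H322 or H1299 cells treated 48 h at 32 or 64 µM versus 0.1% DMSO. Fixed in 4% formaldehyde in PBS for 10 min, then stained with 2 µg/mL Hoechst 33258, 30 min, 37 °C, and washed with PBS. Condensed, intensely stained nuclei counted as apoptotic under fluorescence microscopy. At least 500 cells counted; triplicate.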

A549 [4] = assay: Cell cycle arrest in human A549 cells assessed as accumulation at G1 phase at 64 uM after 48 hrs by propidium iodide staining-based flow cytometry relative to control; type: functional
A549 [5] = assay: Cell cycle arrest in human A549 cells assessed as accumulation at S phase at 64 uM after 48 hrs by propidium iodide staining-based flow cytometry (reference value: 30.36 %); type: functional
NCI-H322 [6] = assay: Growth inhibition of human NCI-H322 cells assessed as cell viability after 48 hrs by SRB assay; type: functional, cell-based
In short: (§4)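 H1299 (p53-null) or H322 (p53-mutant) cells in RPMI 1640 with 10% bovine calf serum, seeded at 6250/cm2. Treated 48 h at 16, 32 or 64 µM. SRB assay, survival relative to 0.1% DMSO solvent control. Means ± SE, three independent experiments.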

A549 [7] = assay: Growth inhibition of human A549 cells assessed as cell viability after 48 hrs by SRB assay; type: functional, cell-based; in short: as §1
A549 [8] = assay: Induction of necrosis in human A549 cells assessed as LDH release at 64 uM after 48 hrs; type: functional, cell-based
In short: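 A549 cells exposed 48 h to 64 µM or 0.1% DMSO control. Culture medium collected and lactate dehydrogenase measured with a commercial kit, absorbance at 440 nm. Mean ± SE, n = 3.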

A549 [9] = assay: Induction of apoptosis in human A549 cells expressing p53 assessed as DNA fragmentation at 16 to 64 uM after 48 hrs by Hoechst 33258 staining-based fluorescence microscopy; type: functional, cell-based; in short: as §2
NCI-H1299 [10] = assay: Induction of apoptosis in human p53-null H1299 cells assessed as DNA fragmentation at 32 to 64 uM after 48 hrs by Hoechst 33258 staining-based fluorescence microscopy; type: functional, cell-based; in short: as §3
A549 [11] = assay: Cell cycle arrest in human A549 cells assessed as accumulation at […] phase at 64 uM after 48 hrs by propidium iodide staining-based flow cytometry (reference value: 1.94 %); type: functional
[12] = Cytotoxicity against human embryonic lung cells assessed as growth inhibition at 32 to 64 uM after 48 hrs by SRB assay; type: cell-based
In short: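 Human embryo lung cells grown in RPMI 1640 with 10% bovine calf serum, seeded at 6250/cm2, treated 48 h at 32 or 64 µM. Controls were 0.1% DMSO vehicle and 5-FU as positive control. Viability by SRB, relative to DMSO-treated cells. Means ± SE, three independent experiments.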

NCI-H1299 [13] = assay: Induction of apoptosis in human p53-null H1299 cells assessed as chromatin condensation at 32 to 64 uM after 48 hrs by Hoechst 33258 staining-based fluorescence microscopy; type: functional, cell-based; in short: as §3
A549 [14] = assay: Cell cycle arrest in human A549 cells assessed as accumulation at G2 phase at 64 uM after 48 hrs by propidium iodide staining-based flow cytometry (reference value: 11.52 %); type: functional
NCI-H1299 [15] = assay: Growth inhibition of human H1299 cells assessed as cell viability after 48 hrs by SRB assay; type: functional, cell-based; in short: as §4
NCI-H322 [16] = assay: Induction of apoptosis in human NCI-H322 cells expressing P53 mutant assessed as DNA fragmentation at 32 to 64 uM after 48 hrs by Hoechst 33258 staining-based fluorescence microscopy; type: functional, cell-based; in short: as §3

Structure (SMILES) | growth inhibition (GI) (A549 [1]) | Activity (A549 [2]) | Activity (NCI-H322 [3]) | Activity (A549 [4]) [%] | Activity (A549 [5]) [%] | growth inhibition (GI) (NCI-H322 [6]) | growth inhibition (GI) (A549 [7]) | Activity (A549 [8]) | Activity (A549 [9]) | Activity (NCI-H1299 [10]) | Activity (A549 [11]) [%] | Activity [12] | Activity (NCI-H1299 [13]) | Activity (A549 [14]) [%] | growth inhibition (GI) (NCI-H1299 [15]) | Activity (NCI-H322 [16])
O=C1c2cc(-c3ccccc3)nn2CCN1CCO | inactive |  |  |  |  |  |  |  |  |  |  |  |  |  |  | 
O=C1c2cc(-c3ccccc3)nn2CCN1CCCO | inactive |  |  |  |  |  |  |  |  |  |  |  |  |  |  | 
O=C1c2cc(-c3ccc(Cl)cc3)nn2CCN1CCN1CCOCC1 |  | inactive | Active | 27 | 7.6 | Dose-dependent effect | Dose-dependent effect | inactive | inactive | Active | 1.94 | Non-toxic | Active | 6.83 | Dose-dependent effect | Active
O=C1c2cc(-c3ccc(Cl)cc3)nn2CCN1CCO |  | inactive | Active | 18 | 18.02 | Dose-dependent effect | Dose-dependent effect | inactive | inactive | Active | 1.95 | Non-toxic | Active | 5.37 | Dose-dependent effect | Active
O=C1c2cc(-c3ccccc3)nn2CCN1CCN1CCOCC1 | inactive |  |  |  |  |  |  |  |  |  |  |  |  |  |  | 
COc1ccc(-c2cc3n(n2)CCN(CCCO)C3=O)cc1 | inactive |  |  |  |  |  |  |  |  |  |  |  |  |  |  | 
COc1ccc(-c2cc3n(n2)CCN(CCN2CCOCC2)C3=O)cc1 | inactive |  |  |  |  |  |  |  |  |  |  |  |  |  |  | 
COc1ccc(-c2cc3n(n2)CCN(CCOCCO)C3=O)cc1 | inactive |  |  |  |  |  |  |  |  |  |  |  |  |  |  | 
O=C1c2cc(-c3ccc(Cl)cc3)nn2CCN1CCOCCO |  | inactive | Active | 13 | 20.98 | Dose-dependent effect | Dose-dependent effect | inactive | inactive | Active | 1.93 | Non-toxic | Active | 7.86 | Dose-dependent effect | Active
O=C1c2cc(-c3ccc(Cl)cc3)nn2CCN1CCCO |  | inactive | Active | 32 | 3.83 | Dose-dependent effect | Dose-dependent effect | inactive | inactive | Active | 1.92 | Non-toxic | Active | 5.54 | Dose-dependent effect | Active
COc1ccc(-c2cc3n(n2)CCN(CCO)C3=O)cc1 | inactive |  |  |  |  |  |  |  |  |  |  |  |  |  |  | 
O=C1c2cc(-c3ccccc3)nn2CCN1CCOCCO | inactive |  |  |  |  |  |  |  |  |  |  |  |  |  |  | 
